Calls of active or inactive are those of the source. The calls are words filed in the database; no cut-off is given here.

Drawing on ChEMBL document CHEMBL3822382 (Eur J Med Chem, 2016), this text covers Activity, IC50 and mortality for two molecules.

Data set [1] in a line: Cell cycle arrest in human HCT116 cells expressing wild type p53 assessed as accumulation at S phase at 50 nM after 24 hrs by propidium iodide staining-based flow cytometry (reference value: 15.3%). Type of data set: functional. To be noted: HCT-116.
In a further data set the test system is Chorioallantoic membrane. In words: Antivascular activity in fertilized white leghorn chicken egg chorioallantoic membrane assessed as disruption of preformed blood vessel at 2.5 nmol after 12 hrs by stereomicroscopic analysis. Type of data set: functional, tissue-based. Particulars: Gallus gallus.
For data set [2], the system named is A2780cisR. In words: Vascular disrupting activity against human A2780cis cells xenografted in athymic nude mouse assessed as tumor necrosis at 100 mg/kg, ip after 24 hrs by hematoxylin and eosin staining based microscopic analysis. Type of data set: functional, organism-based. In outline:
(§1)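 Athymic nude mice carried subcutaneous flank xenografts from 8 million cells. A single intraperitoneal dose of 100 mg/kg was given. After 24 h tumors were explanted, fixed in 5% formalin, paraffin-embedded and HE-stained for microscopic examination of vessels, hemorrhage and necrosis.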
In general terms: Xenograft models place foreign cells or tissue in a host animal.

The test system of data set [3] is HT-29. In words: Cell cycle arrest in combretastatin A-4 resistant human HT-29 cells assessed as mitotic cells at 50 nM after 24 hrs by propidium iodide/immuno-staining method (reference value: 3.1 to 3.2%). Type of data set: functional.
Data set [4] deals with HT-29. In words: Cell cycle arrest in combretastatin A-4 resistant human HT-29 cells assessed as accumulation at G2 phase at 100 nM after 24 hrs by propidium iodide staining-based flow cytometry (reference value: 15.6 +/- 0.1%). Type of data set: functional. The essentials: (§2)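 HT-29 cells (200,000/well) were treated 24 h with 100 nM indole, 5 μM CA-4 or DMSO. Cells were trypsinized, fixed in 4% formaldehyde (20 min, RT) and permeabilized in 90% ice-cold methanol (30 min). They were immunostained with anti-phospho-histone H3 (Ser10) (5 μg/mL, 37 °C, 1 h) plus an AlexaFluor-488 secondary, then stained with PI/RNase (30 min, 37 °C). Flow cytometry of 10,000 single cells assigned G1/S/G2/M.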
On the technique in general: A flow cytometer gives signals particle by particle.

Data set [5] relates to HT-29. In words: Cell cycle arrest in combretastatin A-4 resistant human HT-29 cells assessed as mitotic cells at 100 nM after 24 hrs by propidium iodide/immunostaining method (reference value: 3.1 to 3.2%). Type of data set: functional. The essentials:
as §2

Data set [6] can be described thus: Growth inhibition of human KB-V1/Vbl cells after 24 hrs by MTT assay. Type of data set: functional. The essentials:
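Cells seeded at 5000/well (Ea.hy926 10,000/well) and exposed for 24 h to dilution series of 100 µM–5 pM, with DMSO as solvent control. MTT (0.5 mg/mL final) for 2 h. Formazan dissolved in SDS/acetic acid/DMSO and read at 570 nm against a 630 nm background. Viability taken relative to DMSO controls; IC50 from dose–response curves, mean of four independent experiments.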
Background: Tetrazolium assays rely on reduction of a dye to a coloured formazan, in cell work by metabolically active cells.

Data set [7] can be described thus: Cell cycle arrest in human MCF7/Topo cells assessed as accumulation at S phase at 100 nM after 24 hrs by propidium iodide staining-based flow cytometry (reference value: 16%). Type of data set: functional.
Data set [8] concerns HT-29. In words: Induction of apoptosis in combretastatin A-4 resistant human HT-29 cells xenografted in fertilized white leghorn chicken egg chorioallantoic membrane at 5 nmol after 24 hrs by hematoxylin and eosin staining based stereomicroscopic analysis. Type of data set: functional, cell-based. In outline:
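Pellets of 1×10^6 HT-29 cells in matrigel/serum-free RPMI placed on the CAM of fertilized eggs for 48 h. Then 5 nmol (100 µL of 50 µM in PBS) applied outside a silicon ring around the pellet; DMSO as control. Imaged by stereomicroscopy after 24 h. Micro-xenografts then explanted, formalin-fixed, paraffin-embedded and HE-stained.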

The subject of data set [9] is 1411HP. In words: Vascular disrupting activity against multidrug resistant human 1411HP cells xenografted in athymic nude mouse assessed as discoloration of tumor at 100 mg/kg, ip after 24 hrs. Type of data set: functional, organism-based. In outline: (§3)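 Athymic nude mice carried subcutaneous flank xenografts from 8 million cells in PBS. A single intraperitoneal dose of 100 mg/kg was given, and tumor discoloration was photographed 24 h later.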

Data set [10] concerns A2780cisR. Put plainly: Vascular disrupting activity against human A2780cis cells xenografted in athymic nude mouse assessed as discoloration of tumor at 100 mg/kg, ip after 24 hrs. Type of data set: functional, organism-based. In outline:
as §3

Data set [11] relates to HT-29. In words: Cell cycle arrest in combretastatin A-4 resistant human HT-29 cells assessed as accumulation at S phase at 50 nM after 24 hrs by propidium iodide staining-based flow cytometry (reference value: 13.7 +/- 0.3%). Type of data set: functional.
Data set [12] in a line: Cell cycle arrest in human HCT116 cells expressing wild type p53 assessed as accumulation at subG1 phase at 100 nM after 24 hrs by propidium iodide staining-based flow cytometry (reference value: 7.1%). Particulars: HCT-116. Type of data set: functional.
A short description of data set [13]: Cell cycle arrest in human HCT116 cells expressing wild type p53 assessed as accumulation at G2/M phase at 50 nM after 24 hrs by propidium iodide staining-based flow cytometry (reference value: 21%). Type of data set: functional. Particulars: HCT-116.
Data set [14] deals with HT-29. Put plainly: Cell cycle arrest in combretastatin A-4 resistant human HT-29 cells assessed as accumulation at G1 phase at 100 nM after 24 hrs by propidium iodide staining-based flow cytometry (reference value: 68.1 +/- 0.3%). Type of data set: functional. In outline:
as §2

Data set [15] has as its system 1411HP. Put plainly: Vascular disrupting activity against multidrug resistant human 1411HP cells xenografted in athymic nude mouse assessed as disruption of blood vessel at 100 mg/kg, ip after 24 hrs by hematoxylin and eosin staining based microscopic analysis. Type of data set: functional, organism-based. The essentials:
as §1

The species named for a further data set is Gallus gallus. Put plainly: Cytotoxicity against fertilized white leghorn chicken egg chorioallantoic membrane microtumor model of CA-4 resistant human HT-29 cells assessed as reduction in embryo vitality at 5 nmol after 24 hrs. Type of data set: organism-based. Particulars: ht-29, 24 h.
Data set [16] can be described thus: Cell cycle arrest in human 518A2 cells assessed as accumulation at subG1 phase at 100 nM after 24 hrs by propidium iodide staining-based flow cytometry (reference value: 3.8%). Type of data set: functional.
The next data set is filed under the species Sus scrofa. In words: Decrease in rate of porcine brain alpha/beta tubulin polymerization at 5 uM measured every 20 sec by microplate reader analysis.
Data set [17] in a line: Cytotoxicity against fertilized white leghorn chicken embryos in CAM model assessed as lethality at 5 nmol after 24 hrs relative to control. Type of data set: organism-based, Gallus gallus. Particulars: in vivo. In outline:
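Day-5 fertilized eggs (37 °C, 50-60% humidity) windowed, with 6 mm silicon rings placed on CAM vessels and incubated a further 24 h. Compound diluted to 500 µM in PBS and pipetted inside the ring (10 µL = 5 nmol); DMSO control. Vessel changes documented by stereomicroscopy at 0, 12 and 24 h.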

For data set [18], the system named is HT-29. Put plainly: Antivascular activity against in combretastatin A-4 resistant human HT-29 cells xenografted in fertilized white leghorn chicken egg chorioallantoic membrane assessed as loss of cell to cell interaction at 5 nmol after 24 hrs by hematoxylin and eosin staining based stereomicroscopic analysis. Type of data set: functional. In outline:
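Pellets of 1 × 10⁶ HT-29 cells in 10 μL of 1:1 matrigel/serum-free RPMI (gelled 30 min, 37 °C) were placed on the CAM of fertilized eggs and left 48 h. Then 100 μL of a 50 μM PBS dilution (5 nmol) was pipetted outside a silicon ring around the pellet; DMSO served as control. After 24 h, stereomicroscopy was done, and micro-xenografts were explanted, formalin-fixed, paraffin-embedded and HE-stained.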

The nature of data set [19]: Growth inhibition of primary chicken fibroblasts after 48 hrs by MTT assay. To be noted: Gallus gallus, Fibroblast. Type of data set: cell-based. The essentials: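 Chicken heart fibroblasts explanted from 10-day-old embryos, seeded at 10,000/well; cardiomyocytes seeded at 20,000/well. Dilution series given for 48 h, DMSO as control. MTT 0.5 mg/mL for 2 h, absorbance at 570/630 nm. Viability versus DMSO controls; IC50 from dose–response curves, mean of three independent experiments.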

For the molecule `COc1cc(-c2ncn(C)c2-c2ccc3c(c2)c(Cl)cn3C)cc(Br)c1OC.Cl`, the Activity in data set [1] was 12.7%; in the data set with HT-29 [3] it was 28%; in the data set with HT-29 [4] it was 4.6%; in the data set on HT-29 [5], 77.8%; in data set [7] it was 8.6%; in the data set with HT-29 [11] it was 13.5%. The Activity in data set [12] was 25.9%; in data set [13], 17.2%; in the data set with HT-29 [14], 12%; in the data set filed under Gallus gallus it was “Non-toxic”; in [16], 7.4%. The result with Chorioallantoic membrane, in the data set with A2780cisR [2], in the data set with HT-29 [8], in the data set with 1411HP [9], in the data set with A2780cisR [10] and with 1411HP [15] was Active. For the same molecule, the result in the data set listed under Sus scrofa and in the data set on HT-29 [18] was Active. Further, the half-maximal inhibitory concentration (IC50) (commonly the concentration needed to halve the response being measured) came out at 0.0254 µM in [6] and 23 µM in data set [19]. Moreover, the mortality – broadly, the percentage killed – at 24 h in [17] turned out to be 33%.

For the molecule `COc1cc(-c2ncn(C)c2-c2ccc3c(c2)c(Cl)cn3C)cc(OC)c1OC`, the Activity in data set [1] stood at 11.1%; in data set [7], 9.9%; in [12], 32.4%; in data set [13] it was 14.6%. The half-maximal inhibitory concentration (IC50) came to 0.026 µM in data set [6] and 11.6 µM in [19]. Besides, the mortality at 24 h in data set [17] amounted to 80%.
